Series [1] is described as follows: Ratio of drug uptake in Sprague-Dawley rat brain to plasma at 48 mg/kg, ip after 2 hrs by LC-MS/MS analysis. It is filed as ADME, organism-based. The conditions noted are these: read-out: BPR. The procedure, abridged: (§1)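 Nine female SD rats, three per time point, single ip dose of 48 mg/Kg. At 0.5, 2 and 4 h rats were anesthetized with CO2. Heart blood was taken into EDTA-K2 and centrifuged 1500 g, 10 min, for plasma. Brain was weighed and homogenized 1:5 in 20% methanol-water. LC-MS/MS on a C18 column. Mean of 3.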

A short description of series [2]: Drug concentration in Sprague-Dawley rat brain at 48 mg/kg, ip after 0.5 hrs by LC-MS/MS analysis. The following applies: read-out: Drug uptake. It is filed as ADME, organism-based. The procedure, abridged:
as §1

Series [3] is described as follows: Drug concentration in Sprague-Dawley rat plasma at 48 mg/kg, ip after 0.5 hrs by LC-MS/MS analysis. It counts as ADME, organism-based. The procedure, abridged: as §1
Series [4] in a line: Ratio of drug uptake in Sprague-Dawley rat brain to plasma at 48 mg/kg, ip after 30 mins by LC-MS/MS analysis. It counts as ADME, organism-based. The conditions noted are these: read-out: BPR. The procedure, abridged:
as §1

For series [5], the target named is T1, Sphingomyelin phosphodiesterase (Homo sapiens, UniProt P17405).
T1 sequence (P17405 whole entry): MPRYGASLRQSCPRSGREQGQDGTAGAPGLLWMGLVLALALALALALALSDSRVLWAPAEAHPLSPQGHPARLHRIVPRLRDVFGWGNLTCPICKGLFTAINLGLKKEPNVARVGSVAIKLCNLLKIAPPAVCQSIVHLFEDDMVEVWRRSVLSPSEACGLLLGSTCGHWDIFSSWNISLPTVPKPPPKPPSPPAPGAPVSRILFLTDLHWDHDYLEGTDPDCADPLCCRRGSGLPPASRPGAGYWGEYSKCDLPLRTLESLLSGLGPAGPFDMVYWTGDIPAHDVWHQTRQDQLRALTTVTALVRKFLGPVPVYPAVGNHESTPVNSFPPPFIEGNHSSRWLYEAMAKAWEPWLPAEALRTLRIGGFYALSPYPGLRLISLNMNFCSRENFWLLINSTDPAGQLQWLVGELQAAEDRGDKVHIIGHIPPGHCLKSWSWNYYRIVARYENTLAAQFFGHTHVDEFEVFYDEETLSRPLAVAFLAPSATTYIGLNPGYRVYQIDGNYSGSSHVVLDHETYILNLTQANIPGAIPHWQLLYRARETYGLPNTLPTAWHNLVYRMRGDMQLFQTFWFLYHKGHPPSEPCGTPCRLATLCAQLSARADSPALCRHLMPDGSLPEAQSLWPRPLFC
Description: Inhibition of recombinant human acid sphingomyelinase (His62 to Pro628 residues) using NBD-sphingomyelin as substrate after 30 mins by fluorescence based assay. The procedure, abridged: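 Buffer 100 mM sodium acetate pH 4.7, 1% Triton X-100, 40 mM CaCl2, 100 μM ZnCl2. Inhibitors in DMSO at various concentrations, 37 °C, 30 min. NBD-ceramide fluorescence after chloroform/methanol extraction and TLC.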

For series [6], the target named is T2, Sphingomyelin phosphodiesterase 2 (Homo sapiens) (UniProt O60906).
T2 sequence (whole entry): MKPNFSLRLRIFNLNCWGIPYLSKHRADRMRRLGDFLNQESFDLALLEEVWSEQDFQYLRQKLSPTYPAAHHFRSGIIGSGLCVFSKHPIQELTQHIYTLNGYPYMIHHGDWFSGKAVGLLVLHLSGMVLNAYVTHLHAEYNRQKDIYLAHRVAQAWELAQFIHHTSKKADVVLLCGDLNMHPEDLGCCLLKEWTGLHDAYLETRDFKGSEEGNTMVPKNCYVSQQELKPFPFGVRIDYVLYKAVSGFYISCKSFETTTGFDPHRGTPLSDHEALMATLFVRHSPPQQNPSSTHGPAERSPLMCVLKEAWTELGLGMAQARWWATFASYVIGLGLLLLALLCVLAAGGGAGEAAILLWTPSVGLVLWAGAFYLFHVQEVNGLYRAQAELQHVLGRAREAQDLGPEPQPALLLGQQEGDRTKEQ
Put plainly: Inhibition of neutral sphingomyelinase (unknown origin) at 100 uM using NBD-sphingomyelin as substrate after 30 mins by fluorescence based assay. The procedure, abridged: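 Neutral sphingomyelinase assay run as the ASM cell-extract assay (NBD-sphingomyelin, 37 °C, 30 min, chloroform/methanol extraction, TLC, NBD-ceramide fluorescence). Buffer was 200 mM Tris-HCl pH 7.4 with 10 mM MgCl2 and 10 mM dithiothreitol. Tested at 100 μM.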

Each structure is given as a SMILES string. Activity calls are given as the source filed them. No cut-off for these calls is given here.

Broadly, the IC50 is the concentration at which inhibition is half-maximal. As for `O=C(NO)c1cc(OCc2ccc(-c3ccc(Cl)cc3)cc2)no1`, in series [1], the Kp at 2 h came to 6.49. For the same compound, the concentration at 0.5 h was 2120 ng/g in series [2] and 709 ng/mL in series [3]. Also, the Kp at 0.5 h in series [4] stood at 2.94. Also, the IC50 in series [5] stood at 3.37 µM. In addition, the inhibition result in series [6] is “inactive”.
